Screening data (PubChem)
This is a sample that favours compounds with a hit; in the whole collection about 4% have one here.
ERa SRC1 inh: ERα–SRC-1 coactivator interaction inhibitors, primary screen, biochemical, TR-FRET, ERα LBD, estradiol-bound. Estrogen receptor (Homo sapiens), P03372. inhibition, % at 25.6 µM. TR-FRET ER-alpha LBD / SRC-1 peptide. 86,000 compounds, 1.7% hits; in the data active = inhibition above about 50%;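 also: 0% = receptor plus peptide control and 100% = peptide only without receptor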
Target sequence (P03372 whole entry, looked up, the tested form may be a part): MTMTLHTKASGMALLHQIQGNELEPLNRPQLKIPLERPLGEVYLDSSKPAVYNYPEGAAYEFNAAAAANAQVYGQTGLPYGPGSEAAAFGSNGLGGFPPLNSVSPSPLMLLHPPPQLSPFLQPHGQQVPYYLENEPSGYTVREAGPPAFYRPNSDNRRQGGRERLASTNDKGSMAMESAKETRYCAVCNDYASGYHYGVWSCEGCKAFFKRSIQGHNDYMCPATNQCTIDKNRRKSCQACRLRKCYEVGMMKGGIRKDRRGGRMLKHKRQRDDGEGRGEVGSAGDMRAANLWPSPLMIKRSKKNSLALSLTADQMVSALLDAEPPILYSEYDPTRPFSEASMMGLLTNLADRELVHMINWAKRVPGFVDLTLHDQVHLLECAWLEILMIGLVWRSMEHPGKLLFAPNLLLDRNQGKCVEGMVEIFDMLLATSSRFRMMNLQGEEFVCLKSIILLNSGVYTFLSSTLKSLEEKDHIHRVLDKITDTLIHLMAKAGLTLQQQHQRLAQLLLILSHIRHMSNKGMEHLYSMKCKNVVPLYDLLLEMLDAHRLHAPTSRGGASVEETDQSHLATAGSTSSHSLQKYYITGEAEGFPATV
ERa coact pot: enhancers of ERα–SRC-1 coactivator binding, primary screen, biochemical, TR-FRET, ERα LBD, low estradiol; Estrogen receptor (Homo sapiens), P03372; TR-FRET ERalpha-LBD/SRC-Cy5 coactivator binding, 2 h; 100 = basal binding, no effect; coactivator binding (% of control), % at 25.6 µM; 86,000 compounds, 1.3% hits; in the data active = activity above about 200%;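 also: binding measured in presence of low estradiol as agonist stimulus; 0% = peptide alone without receptor and 100% = receptor with peptide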
Smad3 inh: Smad3/FoxH1 peptide binding inhibitors, primary screen, biochemical, TR-FRET. Mothers against decapentaplegic homolog 3 (Homo sapiens), P84022. inhibition, % at 25 µM. 88,000 compounds, 0.29% hits. TR-FRET Smad3/Dy647-FoxH1 peptide binding, europium anti-His. AID 630, 2007;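 active = compounds that reduce the energy-transfer binding signal between the protein and its labelled peptide by more than half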;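 also: 0% = Smad3 plus labelled peptide maximal FRET and 100% = peptide-only background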
HIV Rev-RRE inh: HIV-1 Rev-RRE binding inhibitors, primary screen, biochemical, FRET, protein-RNA interaction | P05866 | Rev peptide-RRE RNA binding | inhibition, % at 8 µM | 97,000 compounds, 0.79% hits | AID 704, 2007;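 active = inhibition above the screen-wide mean plus 3 SD, cut at about 35% in these data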;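 also: 0% = median DMSO wells and 100% = median Neomycin B control wells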
Target sequence (P05866 whole entry, looked up): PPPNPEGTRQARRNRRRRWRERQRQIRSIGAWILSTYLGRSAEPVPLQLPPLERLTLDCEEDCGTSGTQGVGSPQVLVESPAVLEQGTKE
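Test system: labelled RRE RNA duplex and labelled Rev peptide. Times: 5 min compound–RNA preincubation, then 15 min with peptide, 25 °C. Doses: single-dose 8 µM. Measured by: FRET, excitation 480 nm, emission 540 nm donor and 671 nm acceptor. Measure: % inhibition of FRET ratio versus controls.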
FAK blocker: FAK kinase inhibitors, primary screen, biochemical | 97,000 compounds, 0.84% hits | inhibition, %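 (tested at 7 µM)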 | biochemical FAK kinase activity assay | AID 727, 2007; in the data active = inhibition above about 19%;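 also: 0% = DMSO and 100% = reference compound high control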
ERb SRC1 inh: inhibitors of ERβ-SRC1 coactivator interaction, primary screen, biochemical, TR-FRET, ERβ LBD, SRC-1 peptide; 86,000 compounds, 1.3% hits; Estrogen receptor beta (Homo sapiens), Q92731; TR-FRET ER-beta LBD / SRC1-Cy5 peptide binding; receptor agonist-loaded with 1 µM estradiol; inhibition, % at 25.6 µM; AID 633, 2007;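 active = compounds whose percent inhibition of the receptor-coactivator binding signal exceeds about 50% in the single-dose screen, limit read from the data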;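 also: 0% = receptor plus peptide wells without compound and 100% = peptide-only wells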
An asterisk follows results filed as active; nt = no result shown; [ ] = remark or other dose.

SMILES	ERa SRC1 inh	ERa coact pot	Smad3 inh	HIV Rev-RRE inh	FAK blocker	ERb SRC1 inh
N#Cc1cc2c(nc1SCc1ccccc1)CCC2	55.3*[fluorescence artefact?]	283.4*[fluorescence artefact?]	52.5*[fluorescence artefact?]	-0.6	2.5	59.4*[fluorescence artefact?]
O=C(O)[C@@H](c1ccccc1)[C@@H](C(=O)O)c1ccccc1	nt	nt	3.6	nt	nt	nt
CCNc1ccc(Br)cc(C(=O)/C=C/c2c(Cl)cccc2Cl)c1=O	75.0*[fluorescence artefact?]	94.7	8.4	88.7*[fluorescence artefact?]	1.7	71.8*[fluorescence artefact?]
Cn1nnnc1SCC(=O)N(C1CCCCC1)C1CCCCC1	-4.6	107.7	-8.7	0.6	-4.5	51.0*[fluorescence artefact?]
O=C(O)CCC(=O)N1CCN(c2ccc(C(=O)c3ccc(F)cc3)cc2)CC1	12.9	249.3*	3.0	7.4	-0.4	-6.6
CCCCSc1nc2c(cnn2-c2ccc(C)c(C)c2)c(=O)[nH]1	-2.4	168.3	5.5	18.3	7.4	22.4
CCCCNC(=O)CC(C(=O)N1CCc2ccccc21)n1ccnc1 (stereo not given)	0.6	115.9	4.9	5.7	0.6	-5.0
COc1cc(-c2csc(C)n2)ccc1O	-3.5	117.9	9.0	3.8	-4.9	-2.2
CCS(=O)(=O)n1nc(-c2ccc(Cl)cc2)nc1SC	2.6	104.0	4.2	6.5	4.0	1.1
COc1ccc(/C=N/Nc2ccc([N+](=O)[O-])cc2)cc1Cn1cc([N+](=O)[O-])cn1	42.0	29.0	2.2	54.0*	-2.7	12.4
Cc1nc2ccc3nc(NC(=O)c4ccco4)sc3c2s1	43.6	182.7	36.3	4.9	10.9	50.3*[fluorescence artefact?]
CN=c1scc(C)n1/N=C/c1ccc(O)c(O)c1O	97.3*[fluorescence artefact?]	17.2	19.7	5.2	0.7	99.9*[fluorescence artefact?]
N#Cc1cc2ccccc2nc1SCC(=O)Nc1ccc(S(=O)(=O)N2CCCC2)cc1	15.7	288.7*[fluorescence artefact?]	1.3	4.6	-7.4	23.4
C/C(N)=C(/C#N)C(=O)COC(=O)CC12CC3CC(CC(C3)C1)C2	9.3	81.9	6.2	21.3	-1.5	14.7
CCOC(=O)c1ccc(NC(=O)CSc2nnc(COc3ccccc3)n2C)cc1	13.5	178.1	8.6	4.1	-0.4	7.7
CCOc1ccc(NC(=O)C(C)Oc2ccccc2C(=O)Nc2cccc(Cl)c2Cl)cc1 (stereo not given)	nt	nt	nt	2.5	-1.4	nt
CC[n+]1c(/C=C/C=C/N(C(C)=O)c2ccccc2)sc2ccccc21	nt	nt	nt	129.4*[fluorescence artefact?]	12.7	nt
Cc1nc(SCC(=O)NCc2ccco2)c2c(C)c(C)sc2n1	1.7	89.1	-11.1	0.5	4.4	2.0
CCc1cc2c(=O)c(-c3ccc4c(c3)OCCO4)coc2cc1OC(=O)c1ccco1	70.3*[fluorescence artefact?]	212.6*[fluorescence artefact?]	4.1	3.6	3.5	57.7*[fluorescence artefact?]
COC(=O)c1ccc(CSc2nc3c(cnn3-c3ccc(C)c(C)c3)c(=O)[nH]2)o1	79.9*	129.1	11.0	3.5	1.1	44.9
O=NN(Cc1ccc(Cl)cc1)[C@@H](C(=O)O)c1ccccc1	nt	nt	37.9	nt	nt	nt
CCCOc1cc(N(CC)CC)ccc1/C=C(/C#N)c1nc2ccc(C)cc2[nH]1	nt	nt	nt	132.6*[fluorescence artefact?]	2.6	nt
Cn1c(=O)c2c(ncn2CN2CCN(Cn3cnc4c3c(=O)n(C)c(=O)n4C)CC2)n(C)c1=O	nt	nt	97.6*	nt	nt	nt
COc1ccc(CN2CC(C(=O)NCCCN3CCCCCC3)CC2=O)cc1 (stereo not given)	25.4	202.6*[fluorescence artefact?]	13.7	3.8	5.1	22.0
C=C1CCO[C@@]2([C@H](O)[C@@](C)(O)CO)NC(=O)[C@]1(O)NC2=O	nt	nt	10.0	nt	nt	nt
SMILES	ERa SRC1 inh	ERa coact pot	Smad3 inh	HIV Rev-RRE inh	FAK blocker	ERb SRC1 inh
O=C(O)C[C@@H](C(=O)O)c1ccccc1[N+](=O)[O-]	nt	nt	47.9	nt	nt	nt
O=C(NCc1ccco1)c1cc2cc3ccc(Cl)cc3nc2o1	66.5*	182.4	10.5	8.8	15.2	55.6*
NC(N)=N[C@H](CC(=O)O)c1ccccc1	nt	nt	-0.2	nt	nt	nt
COc1cc(NC(=O)c2cccs2)c(C(=O)OCC(=O)NC(C)c2ccccc2)cc1OC (stereo not given)	nt	nt	nt	-1.8	-0.8	nt
CN1CCN(c2ccc(C(=O)c3ccc(F)cc3)cc2)CC1	0.5	145.8	-1.9	4.4	3.7	-5.8
CCC(=O)Nc1ccc(S(=O)(=O)Nc2ncccn2)cc1	nt	nt	nt	-0.1	0.0	nt
COc1cc(OC)nc(NC(=O)C(C)C)n1	62.1*	110.7	8.8	7.1	2.2	-6.1
CCOC(=O)C(C(C)=O)C(c1ccc(OCCC(C)C)cc1)C(C(C)=O)C(=O)OCC (stereo not given)	-3.0	99.8	7.4	-3.7	-2.5	-8.7
COc1ccc(-n2nnnc2SCC(=O)c2cccc(OC)c2)cc1	0.7	130.5	4.9	3.2	-1.7	2.1
CCC(=O)Nc1ccc(S(=O)(=O)Nc2cccnc2)cc1	-4.3	107.3	-13.5	4.5	-0.5	77.5*[fluorescence artefact?]
N#C/C(=C\c1ccc(Sc2nc3ccccc3[nH]2)o1)c1ccccc1	14.5	79.5	6.5	16.3	-2.4	13.3
COc1ccc2c(c1)CN([C@H](C)[C@@H]1CC[C@@H]3[C@H]4CC[C@H]5C[C@@H](O)CC[C@]5(C)[C@@H]4CC[C@]31C)CO2	nt	nt	30.9	nt	nt	nt
CCCc1cc(=O)[nH]c(SCC)n1	0.0	108.4	15.6	4.4	-9.4	1.2
Cc1cc(N)c2cc(NC(=O)Nc3ccc4nc(C)cc(N)c4c3)ccc2n1	nt	nt	18.4	nt	nt	nt
COc1ccc(C)cc1NC(=O)c1cc2c(C)nc3ccccc3c2o1	66.2*[fluorescence artefact?]	204.0*[fluorescence artefact?]	4.4	nt	nt	57.7*[fluorescence artefact?]
NC(N)=N[C@@H]1C(O)[C@H](N=C(N)N)[C@@H](O)C(O)[C@H]1O (stereo not given in full)	nt	nt	6.9	nt	nt	nt
COc1ccc(C(=O)Nc2ccc(Cl)cc2C(=O)N2CCCC(C)C2)cc1 (stereo not given)	nt	nt	nt	13.3	0.7	nt
CCN(CC)S(=O)(=O)c1cccc(C(=O)Nc2nc3cc4c(cc3s2)OCCO4)c1	2.4	122.5	-3.7	nt	nt	-1.4
NS(=O)(=O)c1ccc(N=Nc2cc3ccccc3c(C(=O)O)c2O)cc1	nt	nt	18.8	nt	nt	nt
O=C(CSc1nnnn1-c1ccccc1)c1cc2ccccc2oc1=O	6.9	86.3	-2.4	4.3	0.0	25.4
Nc1c(C(=O)c2cccs2)oc2ccccc12	-14.7	258.8*[fluorescence artefact?]	-3.0	-1.8	2.9	-4.4
O=c1/c(=C\c2ccc(O)cc2)sc2n1C(c1ccccc1)C(c1ccccc1)=NN=2 (stereo not given)	nt	nt	nt	41.1*	8.4	nt
O=C(O)c1ccc(/C=N/N=C2c3ccccc3-c3ccccc32)cc1	nt	nt	10.5	nt	nt	nt
O=C(Nc1ccc2oc(-c3ccccc3)nc2c1)c1ccccc1F	-4.9	121.2	12.2	1.2	-1.9	1.8
CSc1nnc(C)c(/C=C/Nc2ccc(C)cc2)n1	nt	nt	nt	109.5*[fluorescence artefact?]	-2.6	nt
COc1cc(C)cc(OC)c1/C=C/C(=O)O	nt	nt	9.0	nt	nt	nt
COC(=O)c1cc(NC(=O)c2cccc(C(F)(F)F)c2)c(=O)oc1C/C=N/OCc1cccc(Cl)c1Cl	3.0	113.0	3.9	38.9*	-2.1	-3.0
CCOc1ccc(C(=O)NCCn2cc(SCC(=O)Nc3cc(C)on3)c3ccccc32)cc1	11.7	155.1	1.1	5.8	-5.7	0.2
